Screens from PubChem BioAssay.
hDAT+cocaine = changed human dopamine transporter uptake under cocaine IC80. B-score at 10 µM. LLC-PK1 hDAT cells, [14C]-dopamine uptake with cocaine IC80; actives deviate in either direction. AID 449768. Q01959. 110,000 tested, 1.3% active;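 active means Z score or B-score, a plate-position-corrected score, falls beyond the plate's 99.7% confidence bounds, in either direction; inactive means both scores lie inside the 99.7% bounds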
M1 antag = blocks the rat M1 muscarinic receptor response to acetylcholine; CHO-M1 cells, Fluo-4 calcium, ACh EC80 antagonist mode; stronger effect = lower value; B-score at 10 µM; 64,000 tested, 3.4% active;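 active means calcium fluorescence response, raw or row-and-column corrected B-score, differing from the plate sample mean either way at a set confidence level, mostly lower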
D1 mod = allosteric modulators of human D1 dopamine receptor | AID 641 | P21728 | B-score at 10 µM | 58,000 tested, 5.9% active | HEK293 D1, CRE-luciferase, dopamine EC30 potentiation; actives deviate in either direction;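 active means luminescence count or its row- and column-corrected plate score outside the 99.7% band of the plate's sample wells, on either side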
HEK293 NFkB inh = lowers PMA/ionomycin-induced NF-kB signal in HEK293 cells | 62,000 tested, 0.21% active | HEK-293 NF-kB luciferase reporter, luminescence | inhibition, % at 3 µM;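 active means inhibition above the mean of all tested compounds plus 3 SD, cut at about 40% in these data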
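Reagent: PMA plus ionomycin mix as NF-kB-activating stimulus. Assay system: NF-kB luciferase reporter HEK-293 cells. Technique: luminescence from luciferase substrate reagent. Incubation: 1 h compound pre-incubation, 16 h PMA/ionomycin at 37 °C. Benchmarks: DMSO only as uninhibited control, 10 µM reference inhibitor as full inhibition. Repeats: tested once.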
M1 ag = agonists of M1 muscarinic receptor. CHO-M1 cells, Fluo-4 calcium fluorescence, agonist mode; stronger effect = higher value. B-score at 10 µM. 64,000 tested, 3% active. AID 626;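 active means fluorescence rise, raw or as B-score row- and column-corrected plate score, outside the 99.7% band of its plate's samples, either direction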
BAP1 inh = human BAP1 deubiquitinase inhibition | 72,000 tested, 0.48% active | calls only at 20 µM | AID 436 | recombinant BAP1, Ub-AMC hydrolysis fluorescence kinetic; stronger effect = lower value | Q92560;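 active means activity remaining at or below 50% of control, provided the compound also passes the data quality filters; inactive means the rest, including low values that fail the filters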
Target sequence (Q92560 whole entry, looked up): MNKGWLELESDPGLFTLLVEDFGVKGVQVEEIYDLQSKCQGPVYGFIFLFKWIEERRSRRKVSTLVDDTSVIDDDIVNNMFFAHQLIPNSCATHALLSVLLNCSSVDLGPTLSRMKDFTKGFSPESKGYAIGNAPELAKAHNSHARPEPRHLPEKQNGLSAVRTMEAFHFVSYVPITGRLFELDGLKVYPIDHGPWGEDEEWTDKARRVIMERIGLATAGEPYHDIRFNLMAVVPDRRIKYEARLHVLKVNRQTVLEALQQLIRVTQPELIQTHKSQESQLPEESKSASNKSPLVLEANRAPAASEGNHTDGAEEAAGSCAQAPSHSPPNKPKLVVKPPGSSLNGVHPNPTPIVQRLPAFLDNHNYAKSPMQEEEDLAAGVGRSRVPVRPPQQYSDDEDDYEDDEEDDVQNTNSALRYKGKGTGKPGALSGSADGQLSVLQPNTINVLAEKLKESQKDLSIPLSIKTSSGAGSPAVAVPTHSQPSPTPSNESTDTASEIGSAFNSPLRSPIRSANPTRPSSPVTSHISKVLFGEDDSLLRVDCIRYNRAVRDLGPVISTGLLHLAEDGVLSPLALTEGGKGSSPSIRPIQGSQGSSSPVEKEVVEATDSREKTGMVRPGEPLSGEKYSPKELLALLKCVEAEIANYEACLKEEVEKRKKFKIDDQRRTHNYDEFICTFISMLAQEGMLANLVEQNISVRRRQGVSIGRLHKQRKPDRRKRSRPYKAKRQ
Of the large screens only hits and unclear results are named; the others gave an inactive call. Only some compounds are listed: those with a hit (about 7.2% of all), similar ones and a draw of the others.

CCOc1ccc(N2C(=O)CC(NCC(=O)OC)C2=O)cc1 (stereo not given)	none (no result: hDAT+cocaine, M1 antag, D1 mod, HEK293 NFkB inh, M1 ag)
CCCCOC(=O)C1=C(C)NC2=C(C(=O)CCC2)C1c1ccc(O)c(OCC)c1 (stereo not given)	none (no result: hDAT+cocaine, M1 antag, D1 mod, HEK293 NFkB inh, M1 ag)
c1ccc(-c2nnc(-c3ccccn3)nn2)nc1	D1 mod -5.5 (no result: hDAT+cocaine, BAP1 inh)
O=S(=O)(Nc1ccc(-c2nc3cccnc3s2)cc1)c1ccc(Cl)s1	none (no result: M1 antag, D1 mod, HEK293 NFkB inh, M1 ag, BAP1 inh)
CCOC(=O)c1ccc(NC(=O)C2CCCN2S(=O)(=O)c2ccc(C)cc2)cc1 (stereo not given)	none (no result: hDAT+cocaine, M1 antag, D1 mod, HEK293 NFkB inh, M1 ag)
Cn1c(-c2c(N)n(CCc3ccccc3)c3nc4ccccc4nc23)nc2ccccc21	none (no result: M1 antag, D1 mod, HEK293 NFkB inh, M1 ag, BAP1 inh)
COc1ccc(-n2ncc3c(N(C)C4CCCCC4)ncnc32)cc1	HEK293 NFkB inh 46 (no result: hDAT+cocaine, D1 mod)
Cc1sc2ncnc(Sc3nnnn3-c3ccccc3)c2c1C	D1 mod -4.8 (not shown: BAP1 inh)
Cc1c(N=Cc2nn(-c3ccccc3)cc2-c2ccccc2)c(=O)n(-c2ccccc2)n1C	none (no result: hDAT+cocaine, M1 antag, D1 mod, HEK293 NFkB inh, M1 ag)
N#Cc1ccc(C(c2nnnn2Cc2ccccc2)N2CCCC2)cc1 (stereo not given)	hDAT+cocaine -9.3 (no result: M1 antag, D1 mod, HEK293 NFkB inh, M1 ag, BAP1 inh)
Cc1nnc(-c2ccccc2)nc1N1CCOCC1	none (no result: M1 antag, D1 mod, HEK293 NFkB inh, M1 ag, BAP1 inh)
Cc1cc(NC(=O)CS(=O)(=O)c2cn(Cc3ccccc3Cl)c3ccccc23)no1	M1 antag 3.7
COc1ccc(-n2ncc3c(N4CCC(C)CC4)ncnc32)cc1	D1 mod -5.8 (no result: hDAT+cocaine)
CCc1ccc(C(=O)Nc2nnn(CC)n2)cc1	D1 mod -4.5
COc1ccc(C2=NO[C@@H]3C(=O)N(c4cccc(C)c4C)C(=O)[C@H]23)cc1OC	M1 antag 0.91
CCC(Sc1nc(=O)cc(N)n1CCc1ccccc1)C(=O)Nc1cc(C)on1 (stereo not given)	D1 mod -5.1
Cc1ccc(N2C(=O)c3ccc(-c4ccc5c(c4)C(=O)N(c4ccc(C)cc4C(=O)O)C5=O)cc3C2=O)c(C(=O)O)c1	none (no result: hDAT+cocaine, M1 antag, D1 mod, HEK293 NFkB inh, M1 ag)
O=C(Nc1cccc2ccccc12)c1ccc(S(=O)(=O)N2CCOCC2)cc1	none (no result: hDAT+cocaine, M1 antag, D1 mod, HEK293 NFkB inh, M1 ag)
Cc1ccc2nc(-c3ccc(C)c(NC(=O)c4ccc(Br)cc4)c3)oc2c1	none (no result: hDAT+cocaine, M1 antag, D1 mod, HEK293 NFkB inh, M1 ag)
Cc1ccc(NC(=O)N(C2=NCC(C)S2)c2ccccc2)cc1 (stereo not given)	none
O=C(CCN1C(=O)COc2ccccc21)NCCCN1CCN(c2ccccc2F)CC1	D1 mod -3.1
Clc1ccccc1OCCn1ccnc1	none
O=C(Nc1ccc(NC(=O)c2ccco2)c(Cl)c1)c1cccc(F)c1	none (no result: hDAT+cocaine, M1 antag, D1 mod, HEK293 NFkB inh, M1 ag)
COC(=O)CSc1nc2sc3c(c2c(=O)n1-c1ccc(C)cc1)CC(C)(C)OC3	none (no result: hDAT+cocaine, M1 antag, D1 mod, HEK293 NFkB inh, M1 ag)
Cc1cccc2cc(CN(Cc3nnnn3Cc3ccco3)C3CCCC3)c3nnnn3c12	hDAT+cocaine -7.4, M1 antag 2.4
COc1ccc(C(=O)NCCSc2ccccn2)cc1	D1 mod -5.3
CC1CCCCN1CCNC(=O)CC1Oc2ccccc2NC1=O (stereo not given)	none
Cc1ccc(C(=O)NCCN2C3=NC[C@H](Cc4ccc(O)cc4)N3C[C@H]2Cc2ccc(O)cc2)cc1Br	none (no result: M1 antag, D1 mod, HEK293 NFkB inh, M1 ag, BAP1 inh)
Cc1ccc(C(=O)CSc2nnc(-c3ccco3)n2CC2CCCO2)cc1 (stereo not given)	M1 antag 1.9 (no result: D1 mod)
CCCCOC(=O)n1c(SCC(=O)N(C)C)nc2ccccc21	D1 mod -7.3 (not shown: BAP1 inh)
Cc1cccc(-n2ncc3c(N(C)C4CCCCC4)ncnc32)c1	HEK293 NFkB inh 62 (no result: D1 mod)
CCc1ccccc1NC1=C(Cl)C(=O)N(c2cccc(Cl)c2)C1=O	none (no result: hDAT+cocaine, M1 antag, D1 mod, HEK293 NFkB inh, M1 ag)
CCCc1ccc(-c2ccc(C(=O)Nc3ccc(C)cc3)cc2)nc1	none (no result: hDAT+cocaine, M1 antag, D1 mod, HEK293 NFkB inh, M1 ag)
c1ccc2c(c1)ccc1nnc(SCc3ccc4c(c3)OCCO4)n12	none (no result: M1 antag, D1 mod, HEK293 NFkB inh, M1 ag, BAP1 inh)
Cc1cc(C)c2cc(CN(Cc3ccc4c(c3)OCO4)Cc3nnnn3Cc3ccco3)c(=O)[nH]c2c1	hDAT+cocaine 3
CCCc1ccc(OCCNC(=O)c2ccc3ccccc3n2)cc1	none (no result: hDAT+cocaine, M1 antag, D1 mod, HEK293 NFkB inh, M1 ag)
COc1ccc(N=c2oc3ccccc3cc2C(=O)Nc2ccccc2F)cc1	none (no result: hDAT+cocaine, M1 antag, D1 mod, HEK293 NFkB inh, M1 ag)
O=C(O)CCOc1ccc2c(c1)OCCO2	hDAT+cocaine -7.6
COc1ccc(C(=O)CSc2nnc(Cc3ccccc3)o2)cc1	none
